pIC50: −log10 of the molar value. Activity calls are given as the source filed them. The calls are words filed in the database; no cut-off is given here.

As a reminder, the pIC50 is the negative decadic logarithm of the IC50, by convention in mol/L. A higher pIC50 goes with a small IC50.

The first assay deals with T1, Aromatase (Homo sapiens, UniProt P11511).
T1 sequence (P11511 whole entry): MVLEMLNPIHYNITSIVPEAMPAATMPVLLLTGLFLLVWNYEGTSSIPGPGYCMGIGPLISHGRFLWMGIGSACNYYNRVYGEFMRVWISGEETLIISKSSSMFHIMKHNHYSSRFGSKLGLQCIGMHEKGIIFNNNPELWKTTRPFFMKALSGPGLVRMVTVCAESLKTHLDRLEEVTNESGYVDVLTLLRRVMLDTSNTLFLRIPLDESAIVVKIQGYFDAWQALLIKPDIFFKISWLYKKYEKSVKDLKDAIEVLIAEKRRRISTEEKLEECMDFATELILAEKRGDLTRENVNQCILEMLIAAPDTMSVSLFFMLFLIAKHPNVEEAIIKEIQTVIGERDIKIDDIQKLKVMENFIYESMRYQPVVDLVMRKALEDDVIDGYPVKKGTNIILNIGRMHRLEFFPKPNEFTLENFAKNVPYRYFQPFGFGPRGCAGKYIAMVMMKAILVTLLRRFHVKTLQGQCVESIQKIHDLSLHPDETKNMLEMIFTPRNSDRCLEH
Nature of the assay: Inhibition of aromatase in human SKBR3 cells by tritiated water release assay. The assay is classed as cell-based. The settings on record: sk-br-3. The method in brief: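 Subconfluent SK-BR-3 cells were switched to defined DMEM/F12 (human albumin, transferrin, insulin) and treated 24 h at five concentrations in triplicate (0.1% DMSO vehicle). They were then incubated 3 h with 100 nM [1β-3H]-androstenedione. TCA-precipitated medium was chloroform-extracted and charcoal-treated, and 3H2O counted as pmol/h/10^6 cells, normalized by DNA assay. IC50 was taken from sigmoidal dose–response fits.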
Turning to `CN(c1ccc([N+](=O)[O-])cc1OCc1cccc2ccccc12)S(C)(=O)=O`, the pIC50 is 5.93.
Turning to `CN(c1ccc(N)cc1OCc1ccccc1)S(C)(=O)=O`, the pIC50 was 5.96.
As to `O=C(Nc1ccc([N+](=O)[O-])cc1OCc1ccccc1)c1ccc(-c2ccccc2)cc1`, the pIC50 is below 4.60.
The compound `CN(c1ccc(NC(=O)c2ccc(Cl)c([N+](=O)[O-])c2)cc1OCc1ccccc1)S(C)(=O)=O` gave a pIC50 of 6.16.
Consider `CC(=O)Nc1ccc(N(C)S(C)(=O)=O)c(OCc2ccccc2)c1`, for which the pIC50 is 4.78.
`CCC(CC)Oc1cc([N+](=O)[O-])ccc1NS(C)(=O)=O` showed a pIC50 of 6.52.
Consider `CS(=O)(=O)Nc1ccc([N+](=O)[O-])cc1OCc1ccccc1`, for which the pIC50 is 5.67.
Turning to `Cc1ccc(COc2cc([N+](=O)[O-])ccc2NS(C)(=O)=O)cc1`, the pIC50 was 5.76.
`CCCCCCCCCOc1cc([N+](=O)[O-])ccc1NS(C)(=O)=O` gave a pIC50 of 6.04.
Still for that read-out and setting: the same measure for `CN(c1ccc([N+](=O)[O-])cc1OC1CCCCC1)S(C)(=O)=O`: 6.33.
`CN(c1ccc([N+](=O)[O-])cc1OCc1ccccc1-c1ccccc1)S(C)(=O)=O` had a pIC50 of 6.48.
As for `CN(c1ccc([N+](=O)[O-])cc1OCC1CCCCC1)S(C)(=O)=O`, the negative-log IC50 (pIC50) was 6.02.
The same measure, in the same setting: then `CS(=O)(=O)Nc1ccc([N+](=O)[O-])cc1OCc1ccc(Cl)cc1`, with 6.54.
As for `CC(C)c1ccc(COc2cc([N+](=O)[O-])ccc2NS(C)(=O)=O)cc1`, the pIC50 was 5.13.
`CS(=O)(=O)Nc1ccc([N+](=O)[O-])cc1OC1CCCCC1` [NS-398]: the pIC50 is 6.17.
Regarding `CN(c1ccc(NC(=O)c2ccccc2)cc1OCc1ccccc1)S(C)(=O)=O`, the pIC50 was 5.75.
In the case of `CS(=O)(=O)Nc1ccc([N+](=O)[O-])cc1OCC1CCCCC1`, the pIC50 was 5.92.
In turn, `CN(c1ccc(NC(=O)c2ccc(-c3ccccc3)cc2)cc1OCc1ccccc1)S(C)(=O)=O` had a pIC50 of 6.92.
On to `CCCCCCOc1cc([N+](=O)[O-])ccc1NS(C)(=O)=O`, for which the pIC50 is 5.57.
The compound `CCC(CC)Oc1cc([N+](=O)[O-])ccc1N(C)S(C)(=O)=O` showed a pIC50 of 6.64.
The compound `CCCCCCCCCOc1cc([N+](=O)[O-])ccc1N(C)S(C)(=O)=O` gave a pIC50 of 5.40.
Compound `CS(=O)(=O)Nc1ccc([N+](=O)[O-])cc1OCc1ccc(Br)cc1` showed a pIC50 of 5.23.
For the compound `Cc1ccc(C)c(COc2cc([N+](=O)[O-])ccc2NS(C)(=O)=O)c1`, the pIC50 was 6.43.
The same measure, in the same setting: the same measure for `Cc1ccc(COc2cc([N+](=O)[O-])ccc2N(C)S(C)(=O)=O)cc1`: 5.63.
The compound `CCCOc1cc([N+](=O)[O-])ccc1NS(C)(=O)=O` showed a pIC50 of 5.60.
`CN(c1ccc(NC(=O)c2ccc(C#N)cc2)cc1OCc1ccccc1)S(C)(=O)=O` gave a pIC50 of 6.36.
Compound `CS(=O)(=O)Nc1ccc([N+](=O)[O-])cc1OCc1ccccc1-c1ccccc1` showed a pIC50 of 6.59.
The compound `O=[N+]([O-])c1ccc(S(=O)(=O)Nc2ccc([N+](=O)[O-])cc2OCc2ccccc2)cc1` gave a pIC50 of 5.66.
`CN(c1ccc([N+](=O)[O-])cc1OCc1ccc2ccccc2c1)S(C)(=O)=O`: the pIC50 is 5.57.
`CN(c1ccc(NC(=O)C2CCCCC2)cc1OCc1ccccc1)S(C)(=O)=O` gave a pIC50 of 6.60.
Same read-out and setting: the same measure for `CS(=O)(=O)Nc1ccc([N+](=O)[O-])cc1OC1CCCC1`: 6.06.
On the same count and under the same terms, the same measure for `CN(c1ccc([N+](=O)[O-])cc1OCc1ccc([N+](=O)[O-])cc1)S(C)(=O)=O`: 6.31; for `CN(c1ccc([N+](=O)[O-])cc1OCc1ccc(F)cc1)S(C)(=O)=O`: 5.75; for `O=C(Nc1ccc([N+](=O)[O-])cc1OCc1ccccc1)c1ccc(Cl)c([N+](=O)[O-])c1`: below 4.60.
For the compound `CS(=O)(=O)Nc1ccc([N+](=O)[O-])cc1OCCc1ccccc1`, the pIC50 is 6.64.
Regarding `CCCCCCOc1cc([N+](=O)[O-])ccc1N(C)S(C)(=O)=O`, the pIC50 was 5.35.
`CN(c1ccc(NC(=O)c2ccc3ccccc3c2)cc1OCc1ccccc1)S(C)(=O)=O` had a pIC50 of 5.97.
As for `CN(c1ccc([N+](=O)[O-])cc1OCCc1ccccc1)S(C)(=O)=O`, the pIC50 is 6.28.
Same read-out and setting: then `CS(=O)(=O)Nc1ccc([N+](=O)[O-])cc1OCc1ccc([N+](=O)[O-])cc1`, with 6.40; and `COc1ccc(COc2cc([N+](=O)[O-])ccc2N(C)S(C)(=O)=O)cc1`, with 6.33; and `CC(C)Oc1cc([N+](=O)[O-])ccc1N(C)S(C)(=O)=O`, with 5.55.
Still for that read-out and setting: the same measure for `O=C(Nc1ccc([N+](=O)[O-])cc1OCc1ccccc1)c1ccc(Cl)c(Cl)c1`: below 4.60; for `O=C(Nc1ccc([N+](=O)[O-])cc1OCc1ccccc1)C1CCCCC1`: below 4.60.
`CS(=O)(=O)Nc1ccc([N+](=O)[O-])cc1OCc1ccc(-c2ccccc2)cc1` gave a pIC50 of 6.07.
`CC(C)Oc1cc([N+](=O)[O-])ccc1NS(C)(=O)=O` had a pIC50 of 5.23.
Compound `O=C(Nc1ccc([N+](=O)[O-])cc1OCc1ccccc1)c1ccccc1` showed a pIC50 below 4.60.
The same measure, in the same setting: then `CN(c1ccc([N+](=O)[O-])cc1OCc1ccccc1)S(C)(=O)=O`, with 6.09; and `O=C(Nc1ccc([N+](=O)[O-])cc1OCc1ccccc1)c1cccc([N+](=O)[O-])c1`, with below 4.60.
In turn, `Cc1ccc(S(=O)(=O)Nc2ccc([N+](=O)[O-])cc2OCc2ccccc2)cc1` showed a pIC50 of 4.76.
In turn, `CS(=O)(=O)Nc1ccc([N+](=O)[O-])cc1OCc1cccc2ccccc12` showed a pIC50 of 5.24.
`O=C(Nc1ccc([N+](=O)[O-])cc1OCc1ccccc1)c1ccc2ccccc2c1`: the pIC50 is below 4.60.
Compound `CS(=O)(=O)Nc1ccc([N+](=O)[O-])cc1OCc1ccc2ccccc2c1` had a pIC50 of 5.66.
Turning to `CC(=O)Nc1ccc([N+](=O)[O-])cc1OCc1ccccc1`, the pIC50 is 5.93.
As for `CCCOc1cc([N+](=O)[O-])ccc1N(C)S(C)(=O)=O`, the pIC50 is 6.12.
`CN(c1ccc(NC(=O)c2ccc(Cl)c(Cl)c2)cc1OCc1ccccc1)S(C)(=O)=O`: the pIC50 is 6.16.
For the compound `CN(c1ccc([N+](=O)[O-])cc1OCc1ccc(Br)cc1)S(C)(=O)=O`, the pIC50 was 6.48.
`CN(c1ccc([N+](=O)[O-])cc1OC1CCCC1)S(C)(=O)=O`: the negative logarithm of the IC50 (pIC50) is 6.36.
Regarding `CN(c1ccc([N+](=O)[O-])cc1OCc1ccc(-c2ccccc2)cc1)S(C)(=O)=O`, the pIC50 was 6.19.
Regarding `O=C(Nc1ccc([N+](=O)[O-])cc1OCc1ccccc1)c1ccc([N+](=O)[O-])cc1`, the pIC50 was below 4.60.
`CN(c1ccc([N+](=O)[O-])cc1OCc1ccc(Cl)cc1)S(C)(=O)=O` gave a pIC50 of 5.62.
`N#Cc1ccc(C(=O)Nc2ccc([N+](=O)[O-])cc2OCc2ccccc2)cc1` had a pIC50 below 4.60.
`COc1ccc(COc2cc([N+](=O)[O-])ccc2NS(C)(=O)=O)cc1`: the pIC50 is 5.11.
Regarding `CS(=O)(=O)Nc1ccc([N+](=O)[O-])cc1OCc1ccc(F)cc1`, the pIC50 is 6.24.

A further assay deals with SK-BR-3. Nature of the assay: Cytotoxicity against human SKBR3 cells by diphenylamine DNA assay. It counts as functional, cell-based.
Conditions: not given
For `CC(C)c1ccc(COc2cc([N+](=O)[O-])ccc2N(C)S(C)(=O)=O)cc1`, the outcome was Active.
`Cc1ccc(C)c(COc2cc([N+](=O)[O-])ccc2N(C)S(C)(=O)=O)c1`: the result was Active.

For the origin of these results see ChEMBL document CHEMBL1143195, “Novel sulfonanilide analogs decrease aromatase activity in breast cancer cells: synthesis, biological evaluation, and ligand-based pharmacophore identification” (J Med Chem, 2008).
